Data taken from ChEMBL document CHEMBL1944580, “Synthesis of novel sulfonamide-1,2,4-triazoles, 1,3,4-thiadiazoles and 1,3,4-oxadiazoles, as potential antibacterial and antifungal agents. Biological evaluation and conformational analysis studies” (2012).
≈ marks a conversion by molar mass, not a printed value.

System: Micrococcus flavus
Assay: Antibacterial activity against Micrococcus flavus ATCC 10240 treated for 24 hrs followed by sub-cultivated for 72 hrs by micro dilution method
Assay type: functional
Conditions: not given
How it was run: (§1)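 2 µl from each well was serially subcultured into 100 µl fresh broth per well and incubated a further 72 h. MBC is the lowest concentration with no visible growth, taken as 99.5% killing of the original inoculum. Streptomycin and ampicillin were the positive controls.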

With COc1cc(Cc2n[nH]c(=S)n2C(C)(C)C)c(S(=O)(=O)N(C)C)cc1OC as the compound, how does the MBC read?
Its MBC is 420 µM (≈ 174 µg/mL).

System: Salmonella typhimurium
Assay: Antibacterial activity against Salmonella Typhimurium ATCC 13311 treated for 24 hrs followed by sub-cultivated for 72 hrs by micro dilution method
Assay type: functional, Salmonella enterica subsp. enterica serovar Typhimurium
Conditions: Salmonella enterica
How it was run: as §1

COc1cc(Cc2n[nH]c(=S)n2C(C)(C)C)c(S(=O)(=O)N(C)C)cc1OC was tested. Which MBC did it give?
Its MBC is 420 µM (≈ 174 µg/mL).

System: Fulvia fulva
Assay: Antifungal activity against Fulvia fulva treated for 72 hrs followed by sub-cultivated for 5 days by serial dilution method
Assay type: functional
Conditions: not given
How it was run: (§2)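 MFC obtained after the 72 h, 28 °C malt-broth microdilution (spore inoculum about 1.0 × 10^5 per well, compounds from 1 mg/ml DMSO). 2 µl was serially subcultured into 100 µl broth per well and incubated a further 5 days at 28 °C. MFC is the lowest concentration with no visible growth, taken as 99.5% killing of the original inoculum.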

COc1cc(Cc2n[nH]c(=S)n2C(C)(C)C)c(S(=O)(=O)N(C)C)cc1OC was tested. Which MFC did it give?
Its MFC is 240 µM (≈ 99.5 µg/mL).

System: Listeria monocytogenes
Assay: Antibacterial activity against Listeria monocytogenes NCTC 7973 treated for 24 hrs followed by sub-cultivated for 72 hrs by micro dilution method
Assay type: functional
Conditions: not given
How it was run: as §1

Which MBC does the source give for COc1cc(Cc2n[nH]c(=S)n2C(C)(C)C)c(S(=O)(=O)N(C)C)cc1OC here?
The MBC was 420 µM (≈ 174 µg/mL).

System: Salmonella typhimurium
Assay: Antibacterial activity against Salmonella Typhimurium ATCC 13311 after 24 hrs by micro dilution method
Assay type: functional, Salmonella enterica subsp. enterica serovar Typhimurium
Conditions: Salmonella enterica, ATCC 13311, 24 h
How it was run: (§3)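 Microdilution MIC in 96-well plates. Bacterial suspensions adjusted in sterile saline to 1.0 × 10^5 CFU/ml, giving 1.0 × 10^4 cfu per well in LB broth. Compounds tested at up to 1 mg/ml. Plates incubated 24 h. MIC taken as the lowest concentration with no visible growth under a binocular microscope. OD at 655 nm was also read against a blank and the positive control. Streptomycin and ampicillin were the positive controls.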

With COc1cc(Cc2n[nH]c(=S)n2C(C)(C)C)c(S(=O)(=O)N(C)C)cc1OC as the compound, how does the MIC read?
Its MIC is 240 µM (≈ 99.5 µg/mL).

System: Bacillus cereus
Assay: Antibacterial activity against Bacillus cereus clinical isolate treated for 24 hrs followed by sub-cultivated for 72 hrs by micro dilution method
Assay type: functional
Conditions: not given
How it was run: as §1

For COc1cc(Cc2n[nH]c(=S)n2C(C)(C)C)c(S(=O)(=O)N(C)C)cc1OC, which MBC is on record?
The MBC was 480 µM (≈ 199 µg/mL).

System: Fulvia fulva
Assay: Antifungal activity against Fulvia fulva after 72 hrs by serial dilution method
Assay type: functional
Conditions: not given
How it was run: (§4)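 Modified microdilution MIC. Spores were washed from malt agar cultures with sterile 0.85% saline containing 0.1% Tween 80 and adjusted to about 1.0 × 10^5 per 100 µl well in malt broth. Compounds were dissolved in DMSO (1 mg/ml). Plates incubated 72 h at 28 °C. MIC is the lowest concentration with no visible growth under a binocular microscope. Bifonazole and ketoconazole were the references.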

For COc1cc(Cc2n[nH]c(=S)n2C(C)(C)C)c(S(=O)(=O)N(C)C)cc1OC, which MIC is on record?
The MIC was 240 µM (≈ 99.5 µg/mL).

System: Pseudomonas aeruginosa
Assay: Antibacterial activity against Pseudomonas aeruginosa ATCC 27853 treated for 24 hrs followed by sub-cultivated for 72 hrs by micro dilution method
Assay type: functional
Conditions: not given
How it was run: as §1

How did the MBC turn out when COc1cc(Cc2n[nH]c(=S)n2C(C)(C)C)c(S(=O)(=O)N(C)C)cc1OC was run?
The MBC was 420 µM (≈ 174 µg/mL).

System: Pseudomonas aeruginosa
Assay: Antibacterial activity against Pseudomonas aeruginosa ATCC 27853 after 24 hrs by micro dilution method
Assay type: functional
Conditions: ATCC 27853, 24 h
How it was run: as §3

With COc1cc(Cc2n[nH]c(=S)n2C(C)(C)C)c(S(=O)(=O)N(C)C)cc1OC as the compound, how does the MIC read?
The MIC was 240 µM (≈ 99.5 µg/mL).

System: Escherichia coli
Assay: Antibacterial activity against Escherichia coli ATCC 35210 after 24 hrs by micro dilution method
Assay type: functional
Conditions: ATCC 35210, 24 h
How it was run: as §3

Which MIC does the source give for COc1cc(Cc2n[nH]c(=S)n2C(C)(C)C)c(S(=O)(=O)N(C)C)cc1OC here?
Its MIC is 240 µM (≈ 99.5 µg/mL).

System: Aspergillus versicolor
Assay: Antifungal activity against Aspergillus versicolor ATCC 11730 treated for 72 hrs followed by sub-cultivated for 5 days by serial dilution method
Assay type: functional
Conditions: not given
How it was run: as §2

How did the MFC turn out when COc1cc(Cc2n[nH]c(=S)n2C(C)(C)C)c(S(=O)(=O)N(C)C)cc1OC was run?
Its MFC is 360 µM (≈ 149 µg/mL).

System: Trichoderma viride
Assay: Antifungal activity against Trichoderma viride IAM 5061 treated for 72 hrs followed by sub-cultivated for 5 days by serial dilution method
Assay type: functional
Conditions: not given
How it was run: as §2

Which MFC does the source give for COc1cc(Cc2n[nH]c(=S)n2C(C)(C)C)c(S(=O)(=O)N(C)C)cc1OC here?
Its MFC is 240 µM (≈ 99.5 µg/mL).

System: Aspergillus niger
Assay: Antifungal activity against Aspergillus niger ATCC 6275 treated for 72 hrs followed by sub-cultivated for 5 days by serial dilution method
Assay type: functional
Conditions: not given
How it was run: as §2

COc1cc(Cc2n[nH]c(=S)n2C(C)(C)C)c(S(=O)(=O)N(C)C)cc1OC was tested. Which MFC did it give?
The MFC was 360 µM (≈ 149 µg/mL).

System: Aspergillus niger
Assay: Antifungal activity against Aspergillus niger ATCC 6275 after 72 hrs by serial dilution method
Assay type: functional
Conditions: ATCC 6275, 72 h
How it was run: as §4

With COc1cc(Cc2n[nH]c(=S)n2C(C)(C)C)c(S(=O)(=O)N(C)C)cc1OC as the compound, how does the MIC read?
The MIC was 240 µM (≈ 99.5 µg/mL).

System: Enterobacter cloacae
Assay: Antibacterial activity against Enterobacter cloacae human isolate after 24 hrs by micro dilution method
Assay type: functional
Conditions: not given
How it was run: as §3

Which MIC does the source give for COc1cc(Cc2n[nH]c(=S)n2C(C)(C)C)c(S(=O)(=O)N(C)C)cc1OC here?
Its MIC is 240 µM (≈ 99.5 µg/mL).

System: Staphylococcus aureus
Assay: Antibacterial activity against Staphylococcus aureus ATCC 6538 treated for 24 hrs followed by sub-cultivated for 72 hrs by micro dilution method
Assay type: functional
Conditions: not given
How it was run: as §1

With COc1cc(Cc2n[nH]c(=S)n2C(C)(C)C)c(S(=O)(=O)N(C)C)cc1OC as the compound, how does the MBC read?
Its MBC is 420 µM (≈ 174 µg/mL).

System: Aspergillus flavus
Assay: Antifungal activity against Aspergillus flavus ATCC 9643 treated for 72 hrs followed by sub-cultivated for 5 days by serial dilution method
Assay type: functional
Conditions: not given
How it was run: as §2

With COc1cc(Cc2n[nH]c(=S)n2C(C)(C)C)c(S(=O)(=O)N(C)C)cc1OC as the compound, how does the MFC read?
The MFC was 360 µM (≈ 149 µg/mL).

System: Penicillium ochrochloron
Assay: Antifungal activity against Penicillium ochrochloron ATCC 9112 after 72 hrs by serial dilution method
Assay type: functional
Conditions: ATCC 9112, 72 h
How it was run: as §4

Which MIC does the source give for COc1cc(Cc2n[nH]c(=S)n2C(C)(C)C)c(S(=O)(=O)N(C)C)cc1OC here?
The MIC was 120 µM (≈ 49.7 µg/mL).

System: Aspergillus fumigatus
Assay: Antifungal activity against Aspergillus fumigatus human isolate treated for 72 hrs followed by sub-cultivated for 5 days by serial dilution method
Assay type: functional
Conditions: not given
How it was run: as §2

How did the MFC turn out when COc1cc(Cc2n[nH]c(=S)n2C(C)(C)C)c(S(=O)(=O)N(C)C)cc1OC was run?
The MFC was 120 µM (≈ 49.7 µg/mL).

System: Aspergillus versicolor
Assay: Antifungal activity against Aspergillus versicolor ATCC 11730 after 72 hrs by serial dilution method
Assay type: functional
Conditions: ATCC 11730, 72 h
How it was run: as §4

How did the MIC turn out when COc1cc(Cc2n[nH]c(=S)n2C(C)(C)C)c(S(=O)(=O)N(C)C)cc1OC was run?
The MIC was 240 µM (≈ 99.5 µg/mL).

System: Micrococcus flavus
Assay: Antibacterial activity against Micrococcus flavus ATCC 10240 after 24 hrs by micro dilution method
Assay type: functional
Conditions: ATCC 10240, 24 h
How it was run: as §3

Which MIC does the source give for COc1cc(Cc2n[nH]c(=S)n2C(C)(C)C)c(S(=O)(=O)N(C)C)cc1OC here?
The MIC was 240 µM (≈ 99.5 µg/mL).

System: Penicillium ochrochloron
Assay: Antifungal activity against Penicillium ochrochloron ATCC 9112 treated for 72 hrs followed by sub-cultivated for 5 days by serial dilution method
Assay type: functional
Conditions: not given
How it was run: as §2

With COc1cc(Cc2n[nH]c(=S)n2C(C)(C)C)c(S(=O)(=O)N(C)C)cc1OC as the compound, how does the MFC read?
Its MFC is 360 µM (≈ 149 µg/mL).

System: Escherichia coli
Assay: Antibacterial activity against Escherichia coli ATCC 35210 treated for 24 hrs followed by sub-cultivated for 72 hrs by micro dilution method
Assay type: functional
Conditions: not given
How it was run: as §1

With COc1cc(Cc2n[nH]c(=S)n2C(C)(C)C)c(S(=O)(=O)N(C)C)cc1OC as the compound, how does the MBC read?
The MBC was 420 µM (≈ 174 µg/mL).

System: Bacillus cereus
Assay: Antibacterial activity against Bacillus cereus clinical isolate after 24 hrs by micro dilution method
Assay type: functional
Conditions: not given
How it was run: as §3

Which MIC does the source give for COc1cc(Cc2n[nH]c(=S)n2C(C)(C)C)c(S(=O)(=O)N(C)C)cc1OC here?
The MIC was 240 µM (≈ 99.5 µg/mL).

System: Talaromyces funiculosus
Assay: Antifungal activity against Penicillium funiculosum ATCC 36839 after 72 hrs by serial dilution method
Assay type: functional
Conditions: ATCC 36839, 72 h
How it was run: as §4

COc1cc(Cc2n[nH]c(=S)n2C(C)(C)C)c(S(=O)(=O)N(C)C)cc1OC was tested. Which MIC did it give?
Its MIC is 120 µM (≈ 49.7 µg/mL).

System: Trichoderma viride
Assay: Antifungal activity against Trichoderma viride IAM 5061 after 72 hrs by serial dilution method
Assay type: functional
Conditions: IAM 5061, 72 h
How it was run: as §4

Which MIC does the source give for COc1cc(Cc2n[nH]c(=S)n2C(C)(C)C)c(S(=O)(=O)N(C)C)cc1OC here?
Its MIC is 240 µM (≈ 99.5 µg/mL).

System: Talaromyces funiculosus
Assay: Antifungal activity against Penicillium funiculosum ATCC 36839 treated for 72 hrs followed by sub-cultivated for 5 days by serial dilution method
Assay type: functional
Conditions: not given
How it was run: as §2

How did the MFC turn out when COc1cc(Cc2n[nH]c(=S)n2C(C)(C)C)c(S(=O)(=O)N(C)C)cc1OC was run?
Its MFC is 240 µM (≈ 99.5 µg/mL).

System: Enterobacter cloacae
Assay: Antibacterial activity against Enterobacter cloacae human isolate treated for 24 hrs followed by sub-cultivated for 72 hrs by micro dilution method
Assay type: functional
Conditions: not given
How it was run: as §1

For COc1cc(Cc2n[nH]c(=S)n2C(C)(C)C)c(S(=O)(=O)N(C)C)cc1OC, which MBC is on record?
The MBC was 420 µM (≈ 174 µg/mL).

System: Listeria monocytogenes
Assay: Antibacterial activity against Listeria monocytogenes NCTC 7973 after 24 hrs by micro dilution method
Assay type: functional
Conditions: NCTC 7973, 24 h
How it was run: as §3

Which MIC does the source give for COc1cc(Cc2n[nH]c(=S)n2C(C)(C)C)c(S(=O)(=O)N(C)C)cc1OC here?
The MIC was 240 µM (≈ 99.5 µg/mL).

System: Aspergillus fumigatus
Assay: Antifungal activity against Aspergillus fumigatus human isolate after 72 hrs by serial dilution method
Assay type: functional
Conditions: not given
How it was run: as §4

With COc1cc(Cc2n[nH]c(=S)n2C(C)(C)C)c(S(=O)(=O)N(C)C)cc1OC as the compound, how does the MIC read?
The MIC was 20 µM (≈ 8.29 µg/mL).

System: Aspergillus flavus
Assay: Antifungal activity against Aspergillus flavus ATCC 9643 after 72 hrs by serial dilution method
Assay type: functional
Conditions: ATCC 9643, 72 h
How it was run: as §4

For COc1cc(Cc2n[nH]c(=S)n2C(C)(C)C)c(S(=O)(=O)N(C)C)cc1OC, which MIC is on record?
Its MIC is 240 µM (≈ 99.5 µg/mL).

System: Staphylococcus aureus
Assay: Antibacterial activity against Staphylococcus aureus ATCC 6538 after 24 hrs by micro dilution method
Assay type: functional
Conditions: ATCC 6538, 24 h
How it was run: as §3

Which MIC does the source give for COc1cc(Cc2n[nH]c(=S)n2C(C)(C)C)c(S(=O)(=O)N(C)C)cc1OC here?
The MIC was 240 µM (≈ 99.5 µg/mL).
